Data published in ChEMBL document CHEMBL4513216, “Probing the Open Global Health Chemical Diversity Library for Multistage-Active Starting Points for Next-Generation Antimalarials” (ACS Infect Dis, 2020).

Assay: Toxicity liver stage against HepG2, at 10uM
Type: cell-based
Design: test concentration 10 uM, cell line HepG2-A16-CD81EGFP
Details: human, HepG2-A16-CD81EGFP cells; read-out: INHIBITION
Procedure, shortened: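 Uninfected HepG2-A16-CD81EGFP cells, 3 × 10^3 per well, 1536-well, plated on prespotted compound at 10 μM final, parasite-free screening media added to match infected plates; puromycin 10 μM positive, DMSO 0.5% negative; run in parallel with 48 h PbLuc assay at 37 °C, 5% CO2; viability by CellTiter-Glo luminescence, normalized to controls.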

Structure (SMILES)	cytotoxicity at 10 µM [%]
CCn1c(=NC(=O)CSCC(=O)Nc2nccs2)sc2ccccc21	-2.17
c1ncc2c(n1)CN(CC1CCCCO1)CC2 (centres undefined)	2.93
CCS(=O)(=O)N1CCc2ccc(NC(=O)Nc3ccccc3)cc21	42.2
Cc1cc(C(=O)N2CCN(c3nc4c(C(C)C)cccc4s3)CC2)on1	6.64
CCc1cc(=O)[nH]c(-n2nc(C3CC3)cc2NC(=O)C2CC2)n1	26.5
Cc1nc(-n2nc(C3CC3)cc2NC(=O)C(C)C)[nH]c(=O)c1C	54.5
CC(=O)N(C)CC(=O)Nc1cnc(-n2ccnc2C)nc1	3.86
O=C(NC1CC1)c1cnc(-c2noc3cc(N4CCCCC4)ccc23)s1	46
COCCNC(=O)Cn1c(C)cc2nc(SC)n(CC(C)C)c(=O)c21	-14.6
COc1ccc(-c2nnsc2C(=O)N2CCC(C(N)=O)CC2)cc1	-1.7
COCCCNC1N=C(n2nc(C)cc2C)Nc2sc3c(c21)CCCC3 (centres undefined)	10.6
O=C(c1ccc(COc2ccc(Cl)cc2)o1)N1N=CCC1(O)C(F)(F)F (centres undefined)	30
O=C1CC(c2ccc(C(=O)O)cc2)c2c(sc3c2CCCC3)N1 (centres undefined)	-5.14
Cc1cc2c(cc1Cl)C=CC1(CCN(C(=O)N3CCOCC3)CC1)O2	23.2
CC(C)Nc1cc(-c2c[nH]nc2C2CCN(C(=O)C3CCC3)C2)ccn1 (centres undefined)	81.8
CC(C)C[C@H](N)COc1cccc(F)c1Oc1ccc(Cl)cc1	84.7
Cc1ccc(Nc2nccc(C3CCN(CC(N)=O)C3)n2)nc1 (centres undefined)	-16.7
Cc1ccc(Oc2cc(F)ccc2O[C@@H]2CCC[C@@H](N)[C@H]2O)cc1	-3.89
COc1cc(C)c(CN2CCc3nc4ccsc4c(=O)n3CC2)cc1C	-15.7
COc1ccc(CN2CCc3nc4ccsc4c(=O)n3CC2)c(C)c1C	67.3
Cc1ccc(S(=O)(=O)N2C[C@H]3C[C@H](NC(=O)c4ccccn4)[C@H]3C2)cc1	64.3
Cc1cc(-c2cnc(NCc3ccc4c(c3)OCO4)nc2C(C)C)on1	-1.23

Structure (SMILES)	cytotoxicity at 10 µM [%]
Cc1ccc([C@]2(O)CC[C@H]3CN(Cc4ccc(Cl)cc4Cl)C[C@H]32)nc1	8.32
CN(C)S(=O)(=O)N1CCC(c2cccc(Cc3ccccc3Cl)n2)CC1	55.9
Cc1nccn1-c1cccc(N2CCC(OCC3CCCCO3)CC2)n1 (centres undefined)	11.3
COC(=O)c1ncccc1N1CCCCC1	-8.77
CCN(C)S(=O)(=O)N1CCCC(c2nc(-c3ccccc3)c[nH]2)C1 (centres undefined)	-8.02
COc1cc(NC(=O)N(C)C(C2CC2)C2CC2)ncn1	-6.69
Cc1noc(C)c1CN(C)CCc1nc(-c2cccc(Cl)c2)no1	16.6
COC(=O)CCN(C)C(=O)c1csc(Cc2ccccc2F)n1	9.38
Cc1csc(N2CCCN(c3cc(C)nc(C)c3C#N)CC2)n1	22.6
Cc1nn(C)c(C)c1CCNC(C)c1ccc(-n2ccnc2C)cc1 (centres undefined)	31.6
O=C(Nc1nccs1)C1CCCN1Cc1ccccn1 (centres undefined)	-20
c1cnnc(N2CCCC2CNCCc2cccs2)c1 (centres undefined)	-0.555
CC(C(=O)Nc1sccc1C(N)=O)N(C)CCOc1ccccc1 (centres undefined)	2.59
c1ccc(C2CCCN(c3cncc(-n4cccn4)n3)CC2)cc1 (centres undefined)	48
CCCS(=O)(=O)CC(=O)N1CCCC1c1noc(C2CC2)n1 (centres undefined)	3.34
COc1ccc(Br)c(C(=O)NCC2CC2)c1	23.4
COCCN1CCN(CCS(=O)(=O)c2cccc(OC)c2)CC1	-1.33
N#Cc1ccc(OCC(O)CN2CCN(c3nccs3)CC2)cc1 (centres undefined)	2.06
Cc1nc(COc2ccc(CNCCn3cccn3)cc2)cs1	-8.96
C=C(C)CN1CCC(NC(=O)NCCc2ccccc2OC)CC1	14.2
COCC(=O)NCc1cccc(OCCN(C)C2CCOCC2)c1	8.35
O=C(CN1CCCC1Cn1cncn1)NCC1(c2ccccc2)CC1 (centres undefined)	4.74

Structure (SMILES)	cytotoxicity at 10 µM [%]
Cc1nc(C)n(CC2CCCN2CC(=O)NCCc2ccsc2)n1 (centres undefined)	0.932
O=C(c1c[nH]c(=O)[nH]1)N1CCc2ccccc21	81.9
Cc1cn2c(n1)C(CNCC1=Cc3cc(Cl)ccc3OC1)CCC2 (centres undefined)	33.3
CC(C)n1nc2c(cc1=O)CN(c1ncnc3sccc13)CC2	49.7
COC(=O)c1sc(NCc2ccc(N3CCC(O)CC3)c(F)c2)nc1Cl	44.5
Cc1ccc(-c2nc(CSCCC(=O)NC(N)=O)co2)cc1	-2.69
Fc1cccc2ncnc(NCC3(N4CCOCC4)CCSC3)c12 (centres undefined)	50.6
N#Cc1ccc(CN(CC(N)=O)C2CCCC2)cc1	38
CCc1nc(CN2CCCC(Nc3ncnc4ccsc34)C2)no1 (centres undefined)	52.2
Cc1ncc(C(=O)NC2CCN(CCOc3ccc(Br)cc3)CC2)s1	7.28
CN1CCOC(C(=O)Nc2ccc3c(c2)nc(C(C)(C)C)n3C)C1 (centres undefined)	-1.8
CC1CCN(c2nc3c(cnn3-c3ccccc3)c(=O)[nH]2)CC1	-9.5
CCc1nc(CN2CCN(c3ncnc4cc(F)ccc34)CC2)no1	41.5
NC(=O)C1CN(C(=O)Nc2cc(Cl)cc(Cl)c2)CCO1 (centres undefined)	55.1
Cc1ccc(CN2CCC3(CC2)C(=O)NCCN3CC2CC2)o1	-66.8
Cc1cn2c(=O)c(-c3ccnc(N(C)C4CCCCC4)n3)cnc2s1	9.49
Cc1cncc(NC(=O)c2ccc(CN3CC[C@H](O)C3)cc2)c1	12.4
Cc1noc(-c2ccnc(Oc3ccc(CN4CCCC4)cc3C)c2)n1	51.4
CC(C)c1cc(NCc2csc(N(C)C)n2)nc(N)n1	31.8
Cc1cnc(C)c(Oc2ccc(CN3CCCC3)cc2Cl)n1	-1.37
Cc1ccccc1OC1CN(Cc2c(C)nc3ccccn23)C1	43.3
CN(Cc1cccc(-n2cccn2)c1)c1cc(N2CCCC2)nc(N)n1	51.6

Structure (SMILES)	cytotoxicity at 10 µM [%]
CN(C)CCNC(=O)c1ccc(S(=O)(=O)N[C@@H]2CCNC2)cc1	-49.2
O=S1(=O)CCC(CNc2cc(-c3ccccc3)nc3ccnn23)C1 (centres undefined)	61.2
Cc1[nH]c2ccc(Cl)cc2c1CCNc1ncnc2c1CCNC2	22.4
COc1cc(Oc2ccc(C(F)(F)F)cn2)ccc1CN1CCCC1	51.5
OCC1(Cc2ccc(Cl)cc2)CCN(Cc2cccnc2)CC1	-45.6
CCc1[nH]c2c(CNc3cc(C)nc(NC)n3)cc(C)cc2c1C	-41
Cc1ccccc1N1CCN(c2nc(N(C)C)nc3c2CCNC3)CC1	8.97
NCC1CCN(C2CCN(c3ccc(-c4ccco4)cc3)CC2)C1 (centres undefined)	93.9
Cc1ccccc1CC1(CO)CCCN(c2ncnc3sccc23)C1 (centres undefined)	27.5
CCCc1cncnc1N1CCC(NCc2cc3ccccc3[nH]2)CC1	15.8
Cc1c(-c2cnn(C)c2)nc(N)c(C#N)c1-c1ccc(CO)o1	-117
COc1ccccc1C1CCN(c2ccc3cc[nH]c3n2)CC1	-6.78
CC(C)(C)c1cn(CC2CCCN(c3cnc4ccccc4n3)C2)nn1 (centres undefined)	42.9
FC(F)(F)c1nc(NC2CCCCC2)c2ccccc2n1	29.7
Cc1ccccc1-n1cc(-c2ccnc(NC(CO)C(C)C)n2)cn1 (centres undefined)	7.12
Nc1nc2c(c(NC3CCCC3)n1)CCN(C(=O)C1CCOC1)CC2 (centres undefined)	-129
COCc1noc(-c2ccc(N3CCCCC3CO)nc2)n1 (centres undefined)	-2.38
FC(F)(F)c1nc(NC2CCCC2)c2ccccc2n1	15.8
CC(=O)c1ccc(N2CCC(CO)(CCOc3ccccc3)CC2)nc1	28.1
Cc1ccccc1-c1noc(CN2CCC(N3CCNC3=O)CC2)n1	11.6
O=C1NCCN1C1CCN(Cc2nc(-c3ccccc3)no2)CC1	30.3
Cc1cnn(C2CN(Cc3nc(-c4ccccc4C)no3)C2)c1	-10.6

Structure (SMILES)	cytotoxicity at 10 µM [%]
O=C(c1cc(Cl)c[nH]1)N1CCCC(c2cc(C(F)(F)F)[nH]n2)C1 (centres undefined)	18
COc1cc(C(=O)Nc2nc(C)no2)cc(OC)c1Br	-8.78
Cc1cccc(C(=O)NCc2ccc(N3CCCCCC3)nc2)n1	-5.34
CCc1cccc(N2CCC(NC(=O)c3ccco3)CC2)c1	-4.38
Cc1nc(C)n(CC2CN(Cc3nc4ccccc4s3)CCO2)n1 (centres undefined)	44.4
Cc1nc(C)n(CC2CCCN(c3ncnc4ccccc34)C2)n1 (centres undefined)	17.4
COc1c(CNCc2ccc(C(=O)N(C)C(C)C)cc2)c(C)nn1C	33.2
COc1c(C)cnc(CN2CCC(N(C)C(C)C(N)=O)CC2)c1C (centres undefined)	-3.38
Cc1cccc(NC2CCN(C(=O)Nc3cc(F)cc(F)c3)CC2)n1	-0.961
Cc1ccoc1C(=O)NC1CCN(Cc2csc3c(F)cccc23)CC1	1.13
c1ccc(Sc2ccc3c(c2)OCO3)c(CNC2=NCCN2)c1	17.6
Cc1nnc(N2CC[C@H]3C[C@H](C(=O)N(C)C)O[C@@H]3C2)s1	-80.9
O=C1N(Cc2cccnc2)CCC12CCCN(c1ncccn1)C2 (centres undefined)	-10.9
Cc1nnc(N2CC[C@@H](OCC3CC3)[C@@H](Cc3ccccc3)C2)s1	14.4
O=C(NC1CC1)[C@@H]1CCO[C@@H]2CCN(CC3CCC3)C[C@@H]21	-101
O=C(NCc1cc(=O)n2c(n1)CN(CC1CC1)CCC2)c1ccsc1	-103
Fc1ccc(CN2CCO[C@H]3[C@H](OCc4ccncc4)CC[C@@H]32)cc1	-26.7
COc1ccc2c(c1)C1(CCNCC1)CC2NC1CC1 (centres undefined)	-117
O=C(Cc1ccncc1)N1CCC2(CC1)CC(c1ccccc1)CO2 (centres undefined)	-86.1
c1cnc(N2CCC3(CC2)CC(NCC2CC2)c2ccccc23)nc1 (centres undefined)	22.4
CC(C)c1nnc(N2C[C@H]3CC[C@@H](C2)N(Cc2ccccc2)C3)s1	-3.86
